Test results as given in ChEMBL document CHEMBL1255187, “Structure-based design and synthesis of potent, ethylenediamine-based, mammalian farnesyltransferase inhibitors as anticancer agents” (J Med Chem, 2010).
Blank lines part the entries; values can stand above or below the compound they belong to.

Assays:
[1] = biological target: Geranylgeranyl transferase type I (Homo sapiens, UniProt P49354+P53609); assay: Inhibition of human geranylgeranyltransferase-1 assessed as incorporation of [3H]GGPP into H-Ras-CVLL; assay type: protein-complex assay
Method in brief: (§1)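 In vitro radiometric assay measuring transfer of [3H]FPP (FTase) or [3H]GGPP (GGTase-I) onto recombinant H-Ras-CVLS or H-Ras-CVLL, respectively.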

[2] = biological target: Protein farnesyltransferase (Homo sapiens, UniProt P49354+P49356); assay: Inhibition of human farnesyltransferase assessed as incorporation of [3H]FPP into H-Ras-CVLS; assay type: protein-complex assay; method in brief: as §1
Homo sapiens = species: Homo sapiens; assay: Selectivity ratio of IC50 for human geranylgeranyltransferase-1 to IC50 for human farnesyltransferase
[3] = biological target: Protein farnesyltransferase (Mus musculus, UniProt Q61239+Q8K2I1); assay: Inhibition of H-Ras farnesylation expressed in mouse NIH3T3 cells; assay type: functional, cell-based
Method in brief: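 Oncogenic H-Ras-transformed NIH3T3 cells were treated with a range of inhibitor concentrations. Detection used peroxidase-conjugated secondary antibodies and enhanced chemiluminescence. IC50 is the mean of three independent assays ± SD unless stated otherwise.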

[4] = biological target: Geranylgeranyl transferase type 1 (Mus musculus, UniProt Q61239+Q8BUY9); assay: Inhibition of Rap1A geranylgeranylation expressed in mouse NIH3T3 cells; assay type: functional, cell-based
Method in brief: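 Oncogenic H-Ras-transformed NIH3T3 cells were treated with a range of inhibitor concentrations. […] Detection used peroxidase-conjugated secondary antibodies and enhanced chemiluminescence. IC50 is the mean of three independent assays ± SD unless stated otherwise.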

SMILES: Cc1ccc(CN(CCN(Cc2cncn2C)c2ccc(C#N)cc2)S(=O)(=O)c2cn(C)cn2)cc1
IC50 [1]: 580 nM
IC50 [2]: 370 nM
IC50 [3]: 2000 nM
IC50 [4]: > 10000 nM

SMILES: Cn1cnc(S(=O)(=O)N(CCN(Cc2cncn2C)c2ccc(C#N)cc2)CC2CC2)c1
IC50 [1]: > 10000 nM
IC50 [2]: 590 nM
Selectivity ratio (Homo sapiens): > 17
IC50 [3]: > 10000 nM
IC50 [4]: > 10000 nM

SMILES: Cc1nc(C)c(CN(CCN(Cc2cncn2C)c2ccc(C#N)cc2)S(=O)(=O)c2cn(C)cn2)s1
IC50 [1]: > 10000 nM
IC50 [2]: 6200 nM
Selectivity ratio (Homo sapiens): > 1.6
IC50 [3]: > 10000 nM
IC50 [4]: > 10000 nM

SMILES: Cn1cnc(S(=O)(=O)N(CCN(Cc2cncn2C)c2ccc(C#N)cc2)Cc2ccncc2)c1
IC50 [1]: > 10000 nM
IC50 [2]: 72 nM
IC50 [3]: > 10000 nM
IC50 [4]: > 10000 nM

SMILES: Cn1cnc(S(=O)(=O)N(CCN(Cc2cncn2C)c2ccc(Br)cc2)Cc2ccccc2)c1
Selectivity ratio (Homo sapiens): 6.7
IC50 [3]: 1600 nM
IC50 [4]: > 10000 nM

SMILES: Cn1cnc(S(=O)(=O)N(CCN(Cc2cncn2C)c2ccc(C#N)cc2)CC2CCCCC2)c1
IC50 [1]: 530 nM
IC50 [2]: 60 nM
Selectivity ratio (Homo sapiens): 8.8
IC50 [3]: 100 nM
IC50 [4]: > 10000 nM

SMILES: Cn1cnc(S(=O)(=O)N(CCN(Cc2cncn2C)c2ccc(C#N)cc2)Cc2ccc(-c3ccccc3)cc2)c1
IC50 [1]: 7300 nM
IC50 [2]: 1700 nM
Selectivity ratio (Homo sapiens): 4.3
IC50 [3]: 5000 nM
IC50 [4]: > 10000 nM

SMILES: Cn1cnc(S(=O)(=O)N(CCN(Cc2cnc[nH]2)c2ccccc2)Cc2ccccc2)c1
IC50 [1]: > 10000 nM
IC50 [3]: > 10000 nM
IC50 [4]: > 10000 nM

SMILES: Cc1noc(C)c1CN(CCN(Cc1cncn1C)c1ccc(C#N)cc1)S(=O)(=O)c1cn(C)cn1
IC50 [1]: 1360 nM
IC50 [2]: 510 nM
Selectivity ratio (Homo sapiens): 2.7
IC50 [3]: > 10000 nM
IC50 [4]: > 10000 nM

SMILES: Cn1cnc(S(=O)(=O)N(CCN(Cc2cncn2C)c2ccc(C#N)cc2)Cc2ccccc2)c1
IC50 [1]: 2700 nM
IC50 [3]: 1900 nM
IC50 [4]: > 10000 nM

SMILES: Cn1cnc(S(=O)(=O)N(CCN(Cc2cncn2C)c2ccc(C#N)cc2)CC2CCN(C(=O)OC(C)(C)C)CC2)c1
IC50 [1]: > 10000 nM
Selectivity ratio (Homo sapiens): > 2.7
IC50 [3]: > 2000 nM
IC50 [4]: > 2000 nM

SMILES: Cn1cnc(S(=O)(=O)N(CCN(Cc2cnc[nH]2)c2ccc(Br)cc2)Cc2ccccc2)c1
IC50 [3]: 5700 nM
IC50 [4]: > 10000 nM

SMILES: Cn1cnc(S(=O)(=O)N(CCN(Cc2cncn2C)c2ccc(C#N)cc2)Cc2cccc(C#N)c2)c1
IC50 [2]: 78 nM
IC50 [3]: 5000 nM
IC50 [4]: > 10000 nM

Other lines, results leading:

IC50 [1]: 13400 nM
IC50 [2]: 870 nM
Selectivity ratio (Homo sapiens): 15
IC50 [3]: 800 nM
IC50 [4]: > 10000 nM
SMILES: Cn1cnc(S(=O)(=O)N(CCN(Cc2cncn2C)c2ccc(C#N)cc2)Cc2ccco2)c1

Selectivity ratio (Homo sapiens): 85
IC50 [3]: 70 nM
IC50 [4]: > 10000 nM
SMILES: CCCS(=O)(=O)N(CCN(Cc1cncn1C)c1ccc(C#N)cc1)Cc1ccccc1

IC50 [1]: 940 nM
IC50 [2]: 67 nM
Selectivity ratio (Homo sapiens): 14
IC50 [3]: 400 nM
IC50 [4]: > 10000 nM
SMILES: Cn1cnc(S(=O)(=O)N(CCN(Cc2cncn2C)c2ccc(C#N)cc2)Cc2ccsc2)c1

IC50 [1]: 10000 nM
IC50 [2]: 50 nM
Selectivity ratio (Homo sapiens): 200
IC50 [3]: 500 nM
IC50 [4]: > 10000 nM
SMILES: Cn1cncc1CN(CCN(Cc1ccccc1)S(=O)(=O)c1cccs1)c1ccc(C#N)cc1

IC50 [1]: 690 nM
IC50 [2]: 350 nM
Selectivity ratio (Homo sapiens): 2
IC50 [3]: 288 nM
IC50 [4]: 19000 nM
SMILES: Cn1cncc1CN(CCN(CC1CCCCC1)S(=O)(=O)c1ccccn1)c1ccc(C#N)cn1

IC50 [1]: 6100 nM
IC50 [2]: 320 nM
Selectivity ratio (Homo sapiens): 19
IC50 [3]: 650 nM
IC50 [4]: > 10000 nM
SMILES: Cn1cnc(S(=O)(=O)N(CCN(Cc2cncn2C)c2ccc(C#N)cc2)Cc2ccoc2)c1

IC50 [1]: 820 nM
IC50 [2]: 25 nM
IC50 [3]: 90 nM
IC50 [4]: > 10000 nM
SMILES: Cn1cncc1CN(CCN(Cc1ccccc1)S(=O)(=O)c1ccccn1)c1ccc(C#N)cc1

Selectivity ratio (Homo sapiens): 2.1
IC50 [3]: 88.7 nM
IC50 [4]: 2700 nM
SMILES: Cn1cncc1CN(CCN(CC1CCCCC1)S(=O)(=O)c1ccccn1)c1ccc(C#N)cc1F
